Laboratory results reported in ChEMBL document CHEMBL3286319, “Hyafurones, hyapyrrolines, and hyapyrones: polyketides from Hyalangium minutum” (J Nat Prod, 2014).
In brackets after ≈: the same amount, converted by molar mass. Activity calls are given as the source filed them. The rule behind the calls is not given here.

What was measured:
Micrococcus luteus = assay: Antibacterial activity against Micrococcus luteus by serial dilution method; type: functional
Staphylococcus aureus = assay: Antibacterial activity against Staphylococcus aureus by serial dilution method; type: functional
Escherichia coli = assay: Antibacterial activity against Escherichia coli TolC by serial dilution method; type: functional
Nocardia = assay: Antibacterial activity against Nocardia flava by serial dilution method; type: functional
[1] = tested on: Chromobacterium violaceum; assay: Antibacterial activity against Chromobacterium violaceum by serial dilution method; type: functional
Pseudomonas aeruginosa = assay: Antibacterial activity against Pseudomonas aeruginosa by serial dilution method; type: functional
Mycolicibacterium phlei = assay: Antibacterial activity against Mycobacterium phlei by serial dilution method; type: functional
Mucor hiemalis = assay: Antifungal activity against Mucor hiemalis by serial dilution method; type: functional
In short: (§1)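 MIC by 1:1 serial dilution in 96-well microtiter plates. Yeasts and fungi were grown in MYC medium (1.0% glucose, 1.0% phytone peptone, 50 mM HEPES, pH 7.0).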

[2] = tested on: Schizosaccharomyces pombe; assay: Antifungal activity against Schizosaccharomyces pombe by serial dilution method; type: functional; in short: as §1
Rhodotorula glutinis = assay: Antifungal activity against Rhodotorula glutinis by serial dilution method; type: functional; in short: as §1
Wickerhamomyces anomalus = assay: Antifungal activity against Pichia anomala by serial dilution method; type: functional; conditions: Hansenula anomala; in short: as §1
Candida albicans = assay: Antifungal activity against Candida albicans by serial dilution method; type: functional; in short: as §1
HUVEC = assay: Cytotoxicity against HUVEC by MTT assay; type: cell-based; conditions: Homo sapiens
[3] = tested on: Trypanosoma brucei rhodesiense; assay: Antiparasitic activity against Trypanosoma brucei rhodesiense; type: functional, organism-based
Trypanosoma cruzi = assay: Antiparasitic activity against Trypanosoma cruzi; type: functional, organism-based
Leishmania donovani = assay: Antiparasitic activity against Leishmania donovani axenic amastigotes; type: functional, organism-based
Plasmodium falciparum = assay: Antiparasitic activity against Plasmodium falciparum K1; type: functional, organism-based
L929 = assay: Cytotoxicity against mouse L929 cells by MTT assay; type: cell-based

Compound `CC1=C(/C=C/CC(O)\C=C/C=C/C(C)=C/C=C/C(C)C(O)C(C)CCc2ccccc2)OC(C)(O)C1=O` (stereo not given) has an MIC (Micrococcus luteus) of over 67 µg/mL, an MIC (Staphylococcus aureus) of over 67 µg/mL and an MIC (Escherichia coli) of over 67 µg/mL. For the same compound, the MIC (Nocardia; read-out: MIC) was 8.3 µg/mL (≈ 16.4 µM), the MIC [1] was over 67 µg/mL and the MIC (Pseudomonas aeruginosa) was over 67 µg/mL. For the same compound, the MIC (Mycolicibacterium phlei) was over 67 µg/mL, the MIC (Mucor hiemalis) was over 67 µg/mL and the MIC [2] was over 67 µg/mL. It also gave an MIC (Rhodotorula glutinis) of over 67 µg/mL, an MIC (Wickerhamomyces anomalus) of over 67 µg/mL and an MIC (Candida albicans) of over 67 µg/mL.
In the case of `CC1=C(CC(O)CC(O)\C=C/C=C/C(C)=C/C=C/C(C)C(O)C(C)CCc2ccccc2)OC(C)(O)C1=O` (stereo not given), the MIC (Micrococcus luteus) is reported as over 67 µg/mL, the MIC (Staphylococcus aureus) is reported as over 67 µg/mL and the MIC (Escherichia coli) is reported as over 67 µg/mL. The MIC (Nocardia) was over 67 µg/mL, the MIC [1] was over 67 µg/mL and the MIC (Pseudomonas aeruginosa) was over 67 µg/mL. The MIC (Mycolicibacterium phlei) was over 67 µg/mL, the MIC (Mucor hiemalis) was over 67 µg/mL and the MIC [2] was over 67 µg/mL. The MIC (Rhodotorula glutinis) was over 67 µg/mL, the MIC (Wickerhamomyces anomalus) was over 67 µg/mL and the MIC (Candida albicans) was over 67 µg/mL. For the same compound, the IC50 (HUVEC) was 2670 nM, the Activity [3] was “inactive” and the Activity (Trypanosoma cruzi) was “inactive”. The Activity (Leishmania donovani) was “inactive” and the Activity (Plasmodium falciparum) was “inactive”.
Compound `CC1=C(CC(O)CC(O)/C=C/C=C/C(C)=C/C=C/C(C)C(O)C(C)CCc2ccccc2)OC(C)(O)C1=O` (stereo not given) has an MIC (Micrococcus luteus) of over 67 µg/mL, an MIC (Staphylococcus aureus) of over 67 µg/mL and an MIC (Escherichia coli) of over 67 µg/mL. The MIC (Nocardia) was over 67 µg/mL, the MIC [1] was over 67 µg/mL and the MIC (Pseudomonas aeruginosa) was over 67 µg/mL. It also gave an MIC (Mycolicibacterium phlei) of over 67 µg/mL, an MIC (Mucor hiemalis) of over 67 µg/mL and an MIC [2] of over 67 µg/mL. For the same compound, the MIC (Rhodotorula glutinis) was over 67 µg/mL, the MIC (Wickerhamomyces anomalus) was over 67 µg/mL and the MIC (Candida albicans) was over 67 µg/mL.
Compound `CC(/C=C/CCCC/C=C/c1oc(=O)c(C)c(O)c1C)=C\C=C\C(C)C(O)C(C)CCc1ccccc1` (stereo not given) has an MIC (Micrococcus luteus) of over 67 µg/mL, an MIC (Staphylococcus aureus) of over 67 µg/mL and an MIC (Escherichia coli) of over 67 µg/mL. The MIC (Nocardia; read-out: MIC) was 16.6 µg/mL (≈ 32.9 µM), the MIC [1] was over 67 µg/mL and the MIC (Pseudomonas aeruginosa) was over 67 µg/mL. The MIC (Mycolicibacterium phlei) was over 67 µg/mL, the MIC (Mucor hiemalis; read-out: MIC) was 33.3 µg/mL (≈ 66 µM) and the MIC [2] was over 67 µg/mL. For the same compound, the MIC (Rhodotorula glutinis) was over 67 µg/mL, the MIC (Wickerhamomyces anomalus) was over 67 µg/mL and the MIC (Candida albicans) was over 67 µg/mL. For the same compound, the IC50 (L929) was 22 µM.
`CC1=C(CC(O)CC(O)\C=C/C=C/C(C)=C/C=C/C(C)C(O)C(C)CCc2ccccc2)[N+](C)(CCO)C(C)(O)C1=O` (stereo not given) showed an MIC (Micrococcus luteus) of over 67 µg/mL, an MIC (Staphylococcus aureus) of over 67 µg/mL and an MIC (Escherichia coli) of over 67 µg/mL. The MIC (Nocardia; read-out: MIC) was over 67 µg/mL, the MIC [1] was over 67 µg/mL and the MIC (Pseudomonas aeruginosa) was over 67 µg/mL. It also gave an MIC (Mycolicibacterium phlei) of over 67 µg/mL, an MIC (Mucor hiemalis; read-out: MIC) of over 67 µg/mL and an MIC [2] of over 67 µg/mL. For the same compound, the MIC (Rhodotorula glutinis) was over 67 µg/mL, the MIC (Wickerhamomyces anomalus) was over 67 µg/mL and the MIC (Candida albicans) was over 67 µg/mL.
`CC1=C(O)C(C)O/C(=C/CC(O)\C=C/C=C/C(C)=C/C=C/C(C)C(O)C(C)CCc2ccccc2)C1=O` (stereo not given) showed an MIC (Micrococcus luteus) of over 67 µg/mL, an MIC (Staphylococcus aureus) of over 67 µg/mL and an MIC (Escherichia coli) of over 67 µg/mL. The MIC (Nocardia) was over 67 µg/mL, the MIC [1] was over 67 µg/mL and the MIC (Pseudomonas aeruginosa) was over 67 µg/mL. The MIC (Mycolicibacterium phlei) was over 67 µg/mL, the MIC (Mucor hiemalis; read-out: MIC) was at most 67 µg/mL and the MIC [2] was over 67 µg/mL. It also gave an MIC (Rhodotorula glutinis) of over 67 µg/mL, an MIC (Wickerhamomyces anomalus) of over 67 µg/mL and an MIC (Candida albicans) of over 67 µg/mL.
For `CC1=C(CC(O)CC(O)\C=C/C=C/C(C)=C/C=C/C(C)C(O)C(C)CCc2ccccc2)N(CCO)C(C)(O)C1=O` (stereo not given), the MIC (Micrococcus luteus) was over 67 µg/mL, the MIC (Staphylococcus aureus) was over 67 µg/mL and the MIC (Escherichia coli) was over 67 µg/mL. The MIC (Nocardia) was over 67 µg/mL, the MIC [1] was over 67 µg/mL and the MIC (Pseudomonas aeruginosa) was over 67 µg/mL. It also gave an MIC (Mycolicibacterium phlei) of over 67 µg/mL, an MIC (Mucor hiemalis) of over 67 µg/mL and an MIC [2] of over 67 µg/mL. The MIC (Rhodotorula glutinis) was over 67 µg/mL, the MIC (Wickerhamomyces anomalus) was over 67 µg/mL and the MIC (Candida albicans) was over 67 µg/mL.
